Experimental data: ChEMBL document CHEMBL1140872, “Discovery of a potent and selective inhibitor for human carbonyl reductase 1 from propionate scanning applied to the macrolide zearalenone” (Bioorg Med Chem, 2009)

Columns and labels:
[1] = target: Serine/threonine-protein kinase pim-2 (Homo sapiens) (UniProt Q9P1W9); assay: Binding affinity to human recombinant PIM2 expressed in Escherichia coli assessed as thermal shift by differential scanning fluorimetry
Method in brief: (§1)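 Thermal-shift (DSF) binding assay with purified recombinant catalytic domains or proteins carrying an N- or C-terminal His6 tag or GST fusion. Purity was >95% by SDS/PAGE and identity was confirmed by MS. Protein was at 2 µM final in 10 mM HEPES pH 7.5 and 150 mM NaCl. Tm shift is reported, with 2 °C as the threshold for binding.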

Homo sapiens = organism: Homo sapiens; assay: Binding affinity to human recombinant DYRK1 expressed in Escherichia coli assessed as thermal shift by differential scanning fluorimetry; method in brief: as §1
[2] = target: T1, Serine/threonine-protein kinase 3 (Homo sapiens) (UniProt Q13188); assay: Binding affinity to human recombinant STK3 expressed in Escherichia coli assessed as thermal shift by differential scanning fluorimetry; method in brief: as §1
T1 sequence (whole entry): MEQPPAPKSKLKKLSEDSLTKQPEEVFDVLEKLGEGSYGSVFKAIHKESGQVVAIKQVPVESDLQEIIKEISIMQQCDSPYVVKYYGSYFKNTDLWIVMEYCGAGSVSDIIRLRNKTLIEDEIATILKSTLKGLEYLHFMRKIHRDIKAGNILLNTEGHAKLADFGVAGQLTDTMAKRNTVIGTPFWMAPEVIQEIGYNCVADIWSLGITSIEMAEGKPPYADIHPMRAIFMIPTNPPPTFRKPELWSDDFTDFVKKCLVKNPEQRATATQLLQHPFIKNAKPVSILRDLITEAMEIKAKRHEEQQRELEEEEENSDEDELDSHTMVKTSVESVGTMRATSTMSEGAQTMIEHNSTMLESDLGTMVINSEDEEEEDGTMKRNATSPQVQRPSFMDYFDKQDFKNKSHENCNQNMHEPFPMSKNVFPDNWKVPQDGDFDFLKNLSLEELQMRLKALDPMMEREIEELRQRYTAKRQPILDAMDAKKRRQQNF

[3] = target: T2, Dual specificity mitogen-activated protein kinase kinase 6 (Homo sapiens) (UniProt P52564); assay: Binding affinity to human recombinant MAP2K6 expressed in Escherichia coli assessed as thermal shift by differential scanning fluorimetry; method in brief: as §1
T2 sequence (whole entry): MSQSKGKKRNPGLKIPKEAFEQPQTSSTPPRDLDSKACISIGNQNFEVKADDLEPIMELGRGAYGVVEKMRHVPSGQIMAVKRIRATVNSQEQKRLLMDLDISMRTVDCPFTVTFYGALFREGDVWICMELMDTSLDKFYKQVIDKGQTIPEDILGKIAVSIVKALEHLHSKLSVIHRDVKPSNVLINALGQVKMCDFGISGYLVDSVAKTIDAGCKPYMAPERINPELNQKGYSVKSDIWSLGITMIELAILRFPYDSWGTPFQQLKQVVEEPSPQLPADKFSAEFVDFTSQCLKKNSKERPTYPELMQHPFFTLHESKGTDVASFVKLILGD

[4] = target: T3, Serine/threonine-protein kinase PLK4 (Homo sapiens) (UniProt O00444); assay: Binding affinity to human recombinant PLK4 expressed in Escherichia coli assessed as thermal shift by differential scanning fluorimetry; method in brief: as §1
T3 sequence (whole entry): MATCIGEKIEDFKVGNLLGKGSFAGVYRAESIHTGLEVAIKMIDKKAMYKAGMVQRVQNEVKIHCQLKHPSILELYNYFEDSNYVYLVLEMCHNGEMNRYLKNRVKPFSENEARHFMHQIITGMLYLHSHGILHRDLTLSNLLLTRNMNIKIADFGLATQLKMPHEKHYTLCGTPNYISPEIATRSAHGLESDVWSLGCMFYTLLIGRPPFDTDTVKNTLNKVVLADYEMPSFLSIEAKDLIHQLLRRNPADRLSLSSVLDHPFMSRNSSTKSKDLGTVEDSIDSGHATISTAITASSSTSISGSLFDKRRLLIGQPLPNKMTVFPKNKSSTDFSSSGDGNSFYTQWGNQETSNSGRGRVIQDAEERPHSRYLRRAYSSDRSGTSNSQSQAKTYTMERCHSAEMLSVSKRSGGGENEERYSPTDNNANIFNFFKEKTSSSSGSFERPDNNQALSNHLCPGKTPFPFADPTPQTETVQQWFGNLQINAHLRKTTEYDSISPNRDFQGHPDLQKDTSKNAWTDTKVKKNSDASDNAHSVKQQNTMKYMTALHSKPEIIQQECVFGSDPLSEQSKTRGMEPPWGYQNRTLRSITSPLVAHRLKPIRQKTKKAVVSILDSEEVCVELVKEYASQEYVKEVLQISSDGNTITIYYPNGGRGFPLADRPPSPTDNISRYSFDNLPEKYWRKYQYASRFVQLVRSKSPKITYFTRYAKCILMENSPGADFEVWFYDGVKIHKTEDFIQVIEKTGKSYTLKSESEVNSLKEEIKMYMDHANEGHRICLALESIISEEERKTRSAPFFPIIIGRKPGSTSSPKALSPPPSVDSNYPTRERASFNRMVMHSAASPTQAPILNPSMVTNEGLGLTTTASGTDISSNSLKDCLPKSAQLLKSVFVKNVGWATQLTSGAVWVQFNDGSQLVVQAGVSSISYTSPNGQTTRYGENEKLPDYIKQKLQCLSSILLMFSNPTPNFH

[5] = target: Serine/threonine-protein kinase PAK 6 (Homo sapiens) (UniProt Q9NQU5); assay: Binding affinity to human recombinant PAK6 expressed in Escherichia coli assessed as thermal shift by differential scanning fluorimetry; method in brief: as §1
Serine/threonine-protein kinase PAK 6 (Homo sapiens), sequence (Q9NQU5 whole entry, looked up): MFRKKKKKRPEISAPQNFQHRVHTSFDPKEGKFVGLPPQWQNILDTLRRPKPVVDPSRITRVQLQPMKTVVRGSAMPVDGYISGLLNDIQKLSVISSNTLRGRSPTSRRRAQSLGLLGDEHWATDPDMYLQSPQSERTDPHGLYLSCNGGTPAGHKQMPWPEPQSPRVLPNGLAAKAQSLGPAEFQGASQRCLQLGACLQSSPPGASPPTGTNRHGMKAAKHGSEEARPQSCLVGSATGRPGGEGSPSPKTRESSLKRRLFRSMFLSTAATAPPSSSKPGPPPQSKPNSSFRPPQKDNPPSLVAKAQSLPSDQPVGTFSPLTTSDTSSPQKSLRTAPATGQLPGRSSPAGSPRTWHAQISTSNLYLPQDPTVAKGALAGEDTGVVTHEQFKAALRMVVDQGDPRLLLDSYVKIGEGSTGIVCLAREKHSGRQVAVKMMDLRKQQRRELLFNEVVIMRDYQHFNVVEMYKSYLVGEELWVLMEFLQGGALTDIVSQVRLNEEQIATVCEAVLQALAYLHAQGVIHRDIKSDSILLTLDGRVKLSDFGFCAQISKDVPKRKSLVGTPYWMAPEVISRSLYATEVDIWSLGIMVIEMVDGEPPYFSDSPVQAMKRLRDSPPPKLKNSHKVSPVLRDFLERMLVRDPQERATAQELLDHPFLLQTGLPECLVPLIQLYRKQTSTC

[6] = target: T4, Carbonyl reductase [NADPH] 3 (Homo sapiens) (UniProt O75828); assay: Binding affinity to human recombinant carbonyl reductase 3 expressed in Escherichia coli assessed as thermal shift by differential scanning fluorimetry in presence of NADP+; method in brief: as §1
T4 sequence (whole entry): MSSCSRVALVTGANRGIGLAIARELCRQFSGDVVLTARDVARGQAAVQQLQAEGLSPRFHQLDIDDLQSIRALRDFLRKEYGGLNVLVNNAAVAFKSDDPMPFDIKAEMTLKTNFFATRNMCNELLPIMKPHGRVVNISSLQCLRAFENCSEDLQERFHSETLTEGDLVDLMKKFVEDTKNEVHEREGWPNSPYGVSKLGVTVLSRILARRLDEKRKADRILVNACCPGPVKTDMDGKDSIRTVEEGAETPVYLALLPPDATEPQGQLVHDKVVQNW

Serine/threonine-protein kinase pim-2 (Homo sapiens), sequence (Q9P1W9 whole entry, looked up, the tested form may be a part): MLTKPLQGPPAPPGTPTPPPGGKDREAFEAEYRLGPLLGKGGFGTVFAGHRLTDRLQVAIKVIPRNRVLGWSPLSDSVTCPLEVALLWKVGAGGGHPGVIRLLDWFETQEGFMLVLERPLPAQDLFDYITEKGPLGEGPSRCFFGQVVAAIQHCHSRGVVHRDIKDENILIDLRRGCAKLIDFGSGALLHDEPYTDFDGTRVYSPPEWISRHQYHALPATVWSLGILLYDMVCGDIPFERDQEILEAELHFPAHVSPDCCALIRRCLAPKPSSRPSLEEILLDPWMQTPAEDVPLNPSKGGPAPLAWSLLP

Compound | Tm [1] | Tm (Homo sapiens) | Tm [2] | Tm [3] | Tm [4] | Tm [5] | Tm [6]
C[C@H]1CCCC(=O)CCC/C=C/c2cc(O)cc(O)c2C(=O)O1 | 2.6 °C | < 2 °C | < 2 °C | < 2 °C | < 2 °C | < 2 °C | < 2 °C
COC1=C2C[C@@H](C)C[C@H](OC)[C@H](O)[C@@H](C)/C=C(\C)[C@H](OC(N)=O)[C@@H](OC)/C=C\C=C(/C)C(=O)NC(=CC1=O)C2=O | < 2 °C | < 2 °C | < 2 °C | < 2 °C | < 2 °C | < 2 °C | < 2 °C
C[C@H]1CCCC(=O)[C@@H](C)CC/C=C/c2cc(O)cc(O)c2C(=O)O1 | < 2 °C | < 2 °C | < 2 °C | < 2 °C | < 2 °C | < 2 °C | < 2 °C
COc1cc(O)c2c(c1)/C=C/CC[C@H](C)C(=O)CCC[C@H](C)OC2=O | < 2 °C | < 2 °C | < 2 °C | < 2 °C | < 2 °C | < 2 °C | < 2 °C
COc1cc2c(c(OC)c1)C(=O)O[C@@H](C)CCC[C@@H](O)[C@@H](C)CC/C=C/2 | < 2 °C | < 2 °C | < 2 °C | < 2 °C | < 2 °C | < 2 °C | < 2 °C
COc1cc2c(c(OC)c1)C(=O)O[C@@H](C)CCCC(=O)[C@@H](C)CC/C=C/2 | < 2 °C | < 2 °C | < 2 °C | < 2 °C | < 2 °C | < 2 °C | < 2 °C
C[C@@H]1C[C@H]2O[C@@H]2/C=C\C=C\C(=O)Cc2c(Cl)c(O)cc(O)c2C(=O)O1 [RADICICOL] | < 2 °C | < 2 °C | < 2 °C | < 2 °C | < 2 °C | < 2 °C | < 2 °C
